High-throughput results as filed in PubChem BioAssay.
Shown are actives, neighbours in structure and some others; about 2.3% of the full set was active somewhere.
Rtt109 HAT inh: C. albicans Rtt109 histone acetyltransferase inhibition. Q5AAJ8. purified Rtt109/Vps75, ThioGlo CoA-SH fluorescence, 4 h. inhibition, % at 34.9 µM. 330,000 tested, 0.16% active. AID 540336;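 active = inhibition of at least 50% in every replicate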
PAX8 reporter: lowers PAX8-driven luciferase in RMG-I cells | RMG-I TPO-luciferase reporter, SteadyGlo, 24 h | inhibition, % at 12.6 µM | 360,000 tested, 1.2% active | AID 652154;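 active = mean replicate inhibition at least 60% with every replicate also reaching 60%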;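 also: luciferase light reporting Pax8 driven TPO promoter activity; plate controls were median of neutral control wells for no effect and mitoxantrone controls for full effect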
Glyco luc inh: blocks N-linked glycosylation in D54 reporter cells | reporter increase, % at 12.5 µM | D54 ERlucT glycosylation luciferase reporter, 24 h; percent of 100 nM tunicamycin response | 360,000 tested, 0.23% active;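 active = mean luciferase reporter signal, scaled so untreated is 0 and the glycosylation-blocking control 100, at or above a set limit in every replicate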;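 also: luciferase carries N-glycosylation sites so blocking glycosylation raises the light; 0% = median of neutral control wells and 100% = median of 100 nM tunicamycin wells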
PfHsp90 set2: reduces growth (ATP signal) of yeast expressing P. falciparum Hsp90; 310,000 tested, 0.32% active; inhibition, % at 9.4 µM; S. cerevisiae expressing PfHsp90, BacTiter-Glo ATP, 48 h; yeast lacking PDR1 and PDR3 efflux regulators; AID 504621;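 active = every replicate shows inhibition above about 80%, whatever the replicate mean, limit read from the data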;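 also: 0% = DMSO neutral controls and 100% = 20 µM radicicol positive controls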
Arr AP2 block: blocks beta-arrestin peptide binding to AP2 adaptin; inhibition, % at 10 µM; FITC-arrestin peptide / GST-AP2 beads, flow cytometry; AP2 beta2 appendage carries R879A mutation; 340,000 tested, 0.31% active;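 active = inhibition above a set limit, near 3 SD of compounds lacking own fluorescence, cut at about 54% in these data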;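 also: plate controls were DMSO wells for no effect and 5 µM unlabelled arrestin peptide for full effect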
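Test system: GST-tagged AP2 beta2-adaptin appendage (R879A) on 4 µm glutathione beads; also added: fluorescein-tagged arrestin peptide at 50 nM final; timing: 12 min plus 1 h, RT; signal: flow cytometry, FL1 (488/535 nm); read-out: percent drop in bead-associated FITC signal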
Env fusion inh: blocks HIV Env-driven cell-cell fusion; HeLa-JRFL Env/CEM21 cell fusion, luciferase; inhibition, % at 12.3 µM; 360,000 tested, 1.1% active; AID 651610;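 active = mean replicate inhibition score of at least 50 and every replicate individually at or above 50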;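 also: 0% = plate neutral controls and 100% = maraviroc near 300 nM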
Arr-AP2 CP1: human beta-arrestin and AP2 interaction inhibition, cherry pick; shares compounds with Arr AP2 block; GST-AP2 beads, FITC arrestin peptide binding, flow cytometry; GST-fused beta2-adaptin appendage, R879A mutant; inhibition, % at 10 µM; 1,300 tested, 2% active;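 active = inhibition above a set limit, roughly 3 SD of non-fluorescent compound noise, cut at about 38% in these data; inactive = inhibition at or below that limit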;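 also: loss of bead fluorescence from 50 nM FITC arrestin peptide bound to appendage; 0% = negative control wells and 100% = excess unlabelled arrestin peptide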
Target sequence (P63010 whole entry, looked up, the tested form may be a part, one chain of several): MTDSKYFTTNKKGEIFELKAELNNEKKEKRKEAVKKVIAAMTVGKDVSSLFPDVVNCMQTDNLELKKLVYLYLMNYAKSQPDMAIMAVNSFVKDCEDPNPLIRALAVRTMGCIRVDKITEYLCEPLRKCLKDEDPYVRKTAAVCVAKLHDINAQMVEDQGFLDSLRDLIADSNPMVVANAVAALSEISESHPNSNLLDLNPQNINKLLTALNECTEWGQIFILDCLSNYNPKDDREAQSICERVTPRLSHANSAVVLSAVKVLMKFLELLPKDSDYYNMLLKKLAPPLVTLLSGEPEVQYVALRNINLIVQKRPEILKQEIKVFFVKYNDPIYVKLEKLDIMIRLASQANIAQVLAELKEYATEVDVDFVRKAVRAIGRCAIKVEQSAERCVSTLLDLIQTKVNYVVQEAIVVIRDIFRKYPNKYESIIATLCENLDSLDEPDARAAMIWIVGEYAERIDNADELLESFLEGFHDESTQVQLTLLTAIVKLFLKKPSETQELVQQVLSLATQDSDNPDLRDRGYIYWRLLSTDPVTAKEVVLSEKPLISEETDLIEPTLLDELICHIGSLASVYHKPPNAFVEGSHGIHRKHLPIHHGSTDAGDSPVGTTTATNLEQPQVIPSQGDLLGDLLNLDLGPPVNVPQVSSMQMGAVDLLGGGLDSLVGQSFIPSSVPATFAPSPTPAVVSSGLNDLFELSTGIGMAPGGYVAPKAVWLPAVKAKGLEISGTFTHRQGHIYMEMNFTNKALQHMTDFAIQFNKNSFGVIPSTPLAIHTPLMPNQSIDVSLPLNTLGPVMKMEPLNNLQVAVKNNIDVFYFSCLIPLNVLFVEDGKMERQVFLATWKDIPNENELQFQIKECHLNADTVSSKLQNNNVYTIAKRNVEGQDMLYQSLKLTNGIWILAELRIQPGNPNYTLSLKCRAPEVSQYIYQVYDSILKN
GST-FITC bead: GST-GSH bead binding interference, counter-screen; inhibition, % at 10 µM; shares compounds with Arr AP2 block; 1,300 tested, 2% active; GST-fluorescein binding to GSH beads, fluorescence;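 active = inhibition above 50%, about 3 SD of the inhibition seen with non-fluorescent compounds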;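 also: fluorescein maleimide labelled GST captured on 4 micron glutathione beads; higher means more loss of bead fluorescence from quenching or blocked binding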
An asterisk follows results filed as active; nt = not tested or not shown; [ ] = dose if it differs, or a comment.

SMILES	Rtt109 HAT inh	PAX8 reporter	Glyco luc inh	PfHsp90 set2	Arr AP2 block	Env fusion inh	Arr-AP2 CP1	GST-FITC bead
Cc1nc(N2CCCCC2)c2c(-c3cccs3)csc2n1	-2	2	0	nt	25	2	nt	nt
COc1cc(/C=C(\C#N)c2nc3ccccc3[nH]2)ccc1OC(=O)c1ccco1	3	-54	4	-5	97*	-60	13	-5
NNC(=O)Nc1cccc(C(F)(F)F)c1	-3	-7	0	nt	-47	4	nt	nt
O=C(N=c1ccn(-c2nc3ccccc3nc2NS(=O)(=O)c2ccccc2)cc1)c1cccs1	6	-2	2	5	58*	-7	-11	60*
COc1ccc(NC(=O)Nc2ccc3c(c2)CC(=O)N([C@@H](C)CO)C[C@@H](C)[C@H](CN(C)S(C)(=O)=O)O3)cc1	nt	0	nt	nt	nt	nt	nt	nt
Cc1ccc2nc3c(c(C(=O)OCC(=O)NC4CCS(=O)(=O)C4)c2c1)CCCC3 (stereo not drawn)	7	-11	0	-32	57*	-3	2	-3
COC(=O)[C@]1(C)N[C@H](CN(C)S(=O)(=O)c2ccccc2)[C@@H]2C(=O)N(Cc3ccccc3)C(=O)[C@@H]21	-8	11	1	2	16	5	nt	nt
COc1ccc(C(=O)Nc2cc3c(cc2N2CCCCC2)n(C)c(=O)n3C)cc1OC	-4	3	11	-20	nt	-7	-5	nt
COCC#Cc1cnc2c(c1)C(=O)N([C@@H](C)CO)C[C@@H](C)[C@@H](CN(C)C(=O)Nc1cc(F)ccc1F)O2	nt	-7	nt	nt	nt	nt	nt	nt
CCCCc1cc(=O)oc2c(CN3CCN(C)CC3)c(O)ccc12	4	11	-4	14	54*	10	-9	-5
C[C@@H]1CCCCO[C@@H](CN(C)Cc2ccc(C(F)(F)F)cc2)[C@H](C)CN([C@@H](C)CO)C(=O)c2cc(NC(=O)C3CCCCC3)ccc2O1	nt	2	nt	nt	nt	17[16.7 µM]	nt	nt
O=C(Nc1ccc2c(c1)OCCO2)c1coc2ccccc2c1=O	-6	1	-13	-8	89*	10	4	-4
CCN1/C(=C/C=C/c2sc3ccccc3[n+]2CC)Sc2ccccc21	66*	nt	-3	20	75*	nt	33	32
COc1cc(C(=O)Nc2cc3c(cc2N2CCCCC2)n(C)c(=O)n3C)cc(OC)c1OC	5	-30	42*	-12	-12	22	4	-2
Cc1ccc(-n2nnnc2-c2cccc(C)c2)cc1	3	7	-2	-13	8	2	nt	nt
COc1cc2c(cc1OC)C(=O)CCS2	-1	nt	1	-10	75*	nt	12	-4
CCn1c(=O)n(CC)c2cc(N3CCCC3)c(NC(=O)c3cc(Cl)ccc3OC)cc21	2	24	-4	-30	54*	0	-1	3
CCCNC(=O)[C@H]1[C@H](CO)[C@H]2Cn3c(cccc3=O)[C@H]2N1Cc1ccccn1	nt	-7	nt	nt	nt	nt	nt	nt
Cc1ccccc1-c1ccc([C@H]2[C@H]3CN(C(=O)NC4CCCC4)CC(=O)N3[C@H]2CO)cc1	nt	18	nt	nt	nt	nt	nt	nt
O=C(CCC(=O)N1CCCCC1)Nc1ccc(Cl)c(Cl)c1	-1	-8	0	0	85*	-3	-1	-4
COc1ccc2nc(Cl)c(/C=N/Nc3ccccn3)cc2c1	15	-70	3	-2	59*	-24	-9	-13
O=C(NCc1ccccc1OC(F)(F)F)C1CCC(=O)N(CCc2ccccn2)C1 (stereo not drawn)	-12	5	0	7	58*	-18	3	-2
Cc1cccc2cc(CN(Cc3ccco3)C(=O)NC3CCCCC3)c(=O)[nH]c12	15	nt	-2	8	27	-39	6	-2
O=C(COc1ccccc1Br)NC(=O)NC1CCCC1	2	-247	0	nt	56*	nt	-7	-8
CCOc1ccc(Cc2noc3c2C(=O)CC(C)(C)C3)cc1OCC	-3	30	0	nt	57*	-14	9	-4
SMILES	Rtt109 HAT inh	PAX8 reporter	Glyco luc inh	PfHsp90 set2	Arr AP2 block	Env fusion inh	Arr-AP2 CP1	GST-FITC bead
CCCCCNC(=O)C(c1ccc(OC)cc1)n1c(=O)c(-c2cc3ccccc3[nH]2)nc2ccccc21 (stereo not drawn)	nt	26	nt	nt	nt	26	nt	nt
C[C@@H]1CN([C@@H](C)CO)C(=O)c2cc(N(C)C)ccc2O[C@H]1CN(C)S(C)(=O)=O	nt	9	nt	nt	nt	4[16.7 µM]	nt	nt
CC(=O)Nc1cccc(-c2csc(N)n2)c1	3	-10	4	-13	55*	-3	2	-1
O=CNc1cc(-c2ccccc2Oc2ccccc2)cn2c(-c3ccc(F)cc3)cnc12	nt	49	10	nt	nt	-45	nt	nt
CCOC(=O)C1=C(COC(=O)CCOc2ccc(C)cc2)NC(=O)NC1C (stereo not drawn)	-12	21	4	nt	12	-56	-5	-11
C[C@H]1CCCCO[C@@H](CN(C)C(=O)NC2CCCCC2)[C@@H](C)CN([C@@H](C)CO)C(=O)c2cc(NS(=O)(=O)c3ccc(F)cc3)ccc2O1	nt	40	nt	nt	nt	-184[16.7 µM]	nt	nt
CC(C)[C@H](NC(=O)c1ccco1)C(=O)NCc1ccccc1	-7	3	0	-8	-12	-1	nt	nt
Cn1nnc(NC(=S)NC(=O)c2cccc3c(Cl)cccc23)n1	11	-11	2	-36	56*	2	0	-8
Cc1ccc(S(=O)(=O)N2CCCCC2)cc1NC(=O)c1ccncc1	7	-12	0	-20	5	-47	4	1
COc1ccc(C(=O)NC(=S)Nc2ccc(S(=O)(=O)Nc3cc(OC)nc(OC)n3)cc2)cc1	24	-1	-1	8	56*	14	-2	-3
C[C@@H]1CCCCO[C@@H](CN(C)C(=O)Cc2ccccc2)[C@@H](C)CN([C@H](C)CO)C(=O)c2cc(NC(=O)CCCCCC(=O)Nc3ccccc3N)ccc2O1	nt	nt	nt	nt	nt	-10[16.7 µM]	nt	nt
CCCn1c(=O)c2[nH]cnc2n(-c2ccc(Cl)cc2)c1=O	2	-20	3	5	58*	13	11	-9
COc1ccc(C(=O)N2C=Cc3ccccc3C2C#N)cc1 (stereo not drawn)	nt	-2	1	nt	nt	-9	nt	nt
CO[C@H]1CC[C@@H]2CCOc3c(C#N)cccc3C(=O)N(C)C[C@@H](C)C(=O)N(C)C[C@@H]1O2	nt	12	nt	nt	nt	-4[16.7 µM]	nt	nt
CC(C)NC(=O)Nc1ccc2c(c1)C(=O)N(C)[C@H]1CC[C@H](CC(=O)Nc3ccccc3Cl)O[C@@H]1CO2	nt	0	nt	nt	nt	-7[16.7 µM]	nt	nt
COc1ccc(OC)c(NC(=O)c2nc3ccccc3s2)c1	-31	-26	3	-22	16	-35	nt	nt
CN(CCO)c1nc(N)c(C#N)c(CC#N)c1C#N	-2	-1	-1	14	4	-5	nt	nt
